Published values collected from several papers.
Lines come from different studies, so protocols differ.
Target: Mitogen-activated protein kinase 10 (MAPK10, Homo sapiens, UniProt P53779)

| SMILES | observed | method | tested at | remaining binding [%] |
| --- | --- | --- | --- | --- |
| O=C(NCC1CCOCC1)c1n[nH]cc1NC(=O)c1c(F)cccc1F | binding | competition with immobilised ligand | 1 µM | 31 |
| CN(CCCC(F)(F)F)c1nccc(-c2cnn3ncccc23)n1 | binding |  | 1 µM | 97 |
| Cc1nc(N2CC[C@@H](O)C2)ncc1-c1cc(C(F)(F)F)cc2[nH]ncc12 | binding | competition with immobilised ligand | 1 µM | 72 |
| CNC(=O)[C@@H]1CC[C@@H](n2c(-c3ccc4cnccc4c3)nc3ccc(C(=O)NCc4cccc(C(N)=O)c4)cc32)C1 | binding | competition with immobilised ligand | 1 µM | 84 |
| CN(C)c1ncc(F)c(-c2cnn3ncccc23)n1 | binding |  | 1 µM | 73 |
| N#Cc1ccccc1CSc1nnc2c(n1)[nH]c1ccccc12 | binding | competition with immobilised ligand | 10 µM | 100 |
| Cc1cnn2ncc(-c3ccnc(N(C)C)n3)c2c1 | binding |  | 1 µM | 71 |
| O=C(c1ccc(Nc2ncc(Cl)c(-c3ccc(Cl)s3)n2)cc1)N1CCC(N2CCCC2)CC1 | binding | competition with immobilised ligand | 1 µM | 1.1 |
| COc1ncc2cc3ccccc3nc2c1C#N | cell-free assay | competition with immobilised ligand | 5 µM | 100 |
| O=C(c1ccc(Nc2nccc(-c3cc4ccccc4s3)n2)cc1)N1CCC(N2CCCC2)CC1 | binding | competition with immobilised ligand | 1 µM | 12 |
| CCOCCn1cc(C(=O)Nc2ccc(-n3nc(-c4cccnc4)cc3C(F)(F)F)cn2)ccc1=O | cell-free assay | competition with immobilised ligand | 1 µM | 100 |
| CCN1CCN(Cc2ccc(C(=O)Nc3ccc(C)c(Oc4ccc5c(c4)CC(=O)N5)c3)cc2C(F)(F)F)CC1 | binding | competition with immobilised ligand | 1 µM | 81 |
| O=C(NCCCN1CCOCC1)c1ccc(Nc2ncc(Cl)c(-c3ccc(Cl)s3)n2)cc1 | binding | competition with immobilised ligand | 1 µM | 4.7 |
| O=C(N[C@H]1CCCCC/C=C\C2C[C@@]2(C(=O)O)NC(=O)[C@@H]2C[C@@H](Oc3ccncc3)CN2C1=O)OC1CCCC1 (stereo partly drawn) | binding | competition with immobilised ligand | 1 µM | 81 |
| Nc1ncc2c(n1)-c1c([nH]c3ccc(C#CC4CC4)cc13)CCCC2 | binding | competition with immobilised ligand | 1 µM | 76 |
| O=C(O)[C@@H]1[C@@H](Cn2nnc3ccccc3c2=O)CC[C@H]1C(=O)c1ccc(OCCC2CCOCC2)cc1 | cell-free assay | competition with immobilised ligand | 1 µM | 100 |
| N[C@H]1CCN(c2nccc(-c3cnn4ncccc34)n2)C1 | binding |  | 1 µM | 60 |
| CS(=O)(=O)NCC[C@H](NC(=O)c1cncc2c1cnn2-c1ccc(F)cc1)c1ccnc(S(C)(=O)=O)c1 | cell-free assay | competition with immobilised ligand | 1 µM | 100 |
| c1cncc(-c2cccc(Nc3nccc(NC4CCCCC4)n3)c2)c1 | binding | competition with immobilised ligand | 10 µM | 51 |
| c1cnn2ncc(-c3ccnc(N4CCC45COC5)n3)c2c1 | binding |  | 1 µM | 27 |
| CN(C)C(=O)Cn1cc(-c2nc([C@@](C)(c3ccc(-c4cnc(N)nc4)cc3)C3CC3)no2)cn1 | cell-free assay | competition with immobilised ligand | 1 µM | 94 |
| C[C@H]1CCN(c2nccc(-c3cnn4ncccc34)n2)C1 | binding |  | 1 µM | 32 |
| O=C1CCc2cc(Nc3cc(OC4CCOCC4)c([N+](=O)[O-])cc3Cl)ccc2N1 | cell-free assay | competition with immobilised ligand | 1 µM | 98 |
| C[C@@H]1CN(c2ccc3ncc(-c4ccc5[nH]nc(C6CC6)c5c4)n3n2)C[C@H](C)O1 | binding | competition with immobilised ligand | 0.5 µM | 52 |
